Results from article PMC2933425 (Journal of medicinal chemistry, 2010).
Like-named read-outs stand apart in the source and are kept apart here. Marks after values point to notes of the source that are not given here.

Tests used:
[1] = Photophysical measurements; type: physicochemical; settings: for Qy(0,0) absorption fwhm / Qy(0,0) absorption λ / Qy(0,0) fluorescence fwhm / Qy(0,0) fluorescence λ: aerated methanol; for Θ f (fluorescence quantum yield) / τS (lifetime of the lowest singlet excited state): Ar-purged methanol; for τS (lifetime of the lowest singlet excited state): fluorescence detection; for Φisc (triplet-excited-state quantum yield, measured directly): Ar-purged solutions; for kic (rate constant for internal conversion of the lowest singlet excited state to the ground state): printed as (x ns)^−1, from Φisc, Φf and τS
[2] = tested on: HeLa human cervical cancer cells; experiment: In vitro PDT toxicity on HeLa cells after illumination; type: cell-based; settings: for LD50: 24 h; for phototoxicity per unit uptake (in words) / incubation period needed to exert PDT toxicity (time-course) / LD50 (least active compounds): HeLa; for phototoxicity per unit uptake (in words): normalized to the same uptake level; for incubation period needed to exert PDT toxicity (time-course): 0.5 μM, various incubation times, 10 J/cm^2 of 732 nm light; for LD50 (least active compounds): 10 J/cm^2 of 732 nm laser
HeLa cells [3] = experiment: Cellular uptake into HeLa cells; type: cell-based, human; settings: 24 h, highest concentration (20.5 μM)
Outline: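 HeLa cells in RPMI with 10% heat-inactivated FBS, seeded at 5000/well and grown 24 h, then exposed 24 h to test compound diluted in complete medium. Cells rinsed with warm PBS, lysed in SOLVABLE 2 h at 37 °C. Lysate fluorescence read at ex 402/em 730 nm against per-compound calibration curves in SOLVABLE. Protein by BCA with BSA standards. Expressed as nmol per mg protein; three experiments.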

HeLa cells [4] = type: cell-based, human; settings: 1 μM bacteriochlorin, 24 h
Outline: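 HeLa cells in 35 mm dishes, attached overnight, then given 1 μM test compound in complete medium for 24 h. After a PBS wash, 5 μg/mL LysoTracker green DND-26, MitoTracker green FM or ER-Tracker green was added for 30 min at 37 °C. Cells were washed again and imaged 5–10 min later by confocal microscopy: 488 nm argon excitation, probe emission 515 ± 10 nm, compound emission >580 nm, 63× water lens. Red/green overlays scored for overlap.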

[5] = tested on: HeLa human cervical cancer cells; experiment: Dark toxicity on HeLa cells; settings: no light, at 10 μM
[6] = tested on: HeLa human cervical cancer cells; settings: 24 h, 10 μM
[7] = cited from earlier work
[8] = Ar-purged 2-methyltetrahydrofuran
[9] = freeze–pump–thaw degassed methanol

τT (lifetime of the lowest triplet excited state) [1, 8]	SMILES	LD50 [2]	uptake level (in words) (HeLa cells [3])	Qy(0,0) absorption fwhm [1]	Qy(0,0) absorption λ [1]	phototoxicity per unit uptake (in words) [2]	Θ f (fluorescence quantum yield) [1]	τS (lifetime of the lowest singlet excited state) [1]	Qy(0,0) fluorescence fwhm [1]	Qy(0,0) fluorescence λ [1]	also measured
–	CC1(C)Cc2cc3ccc(cc4nc(cc5ccc(cc1n2)[nH]5)CC4(C)C)[nH]3 [8,8,18,18-tetramethylbacteriochlorin, reference compound]	–	–	–	–	–	–	–	–	–	Φf of fluorescence standard ([1]; Ar-purged toluene, Soret and Qx excitation): 0.125
–	COCCOCCOCCOCCNCc1cc(CNCCOCCOCCOCCOC)cc(-c2c3nc(cc4[nH]c(cc4-c4ccc(C)cc4)c(OC)c4nc(cc5[nH]c2cc5-c2ccc(C)cc2)C(C)(C)C4)C(C)(C)C3)c1 [Compound 1]	500 nM	Low to intermediate uptake	21 nm	732 nm	–	–	–	–	–	–
159 μs	CC1(C)Cc2cc3[nH]c(cc4nc(cc5[nH]c(cc1n2)cc5-c1cc(OCCO)cc(OCCO)c1)CC4(C)C)cc3-c1cc(OCCO)cc(OCCO)c1 [Compound 3]	–	–	19 nm	732 nm	high values	0.15	3.0 ns	24 nm	738 nm	–
190 μs	CC1(C)Cc2cc3[nH]c(cc4nc(cc5[nH]c(cc1n2)cc5-c1cc(O)cc(O)c1)CC4(C)C)cc3-c1cc(O)cc(O)c1 [Compound 4]	–	–	21 nm	732 nm	high values	0.12	3.7 ns	26 nm	737 nm	incubation period needed to exert PDT toxicity (time-course) [2]: most rapid toxicity; overlap with endoplasmic reticulum probe (ER-Tracker) (HeLa cells [4]): high degree of localization; Φisc (triplet-excited-state quantum yield, measured directly) [1]: 0.41; kic (rate constant for internal conversion of the lowest singlet excited state to the ground state) [1]: 7.7 (ns)^−1
–	CC1(C)Cc2cc3[nH]c(cc4nc(cc5[nH]c(cc1n2)cc5C#CC[N+](C)(C)C)CC4(C)C)cc3C#CC[N+](C)(C)C.[Cl-].[Cl-] [Compound 5]	–	Intermediate uptake levels	16 nm	749 nm	much lower values	0.11	3.8 ns	22 nm	754 nm	LD50 (least active compounds) [2]: > 1 µM; τT (lifetime of the lowest triplet excited state) [1, 9]: 104 ^k μs; dark toxicity level [5]: ~50%
190 μs	CC1(C)Cc2cc3[nH]c(cc4nc(cc5[nH]c(cc1n2)cc5CN(CCO)CCO)CC4(C)C)cc3CN(CCO)CCO [Compound 6]	–	Intermediate uptake levels	18 nm	718 nm	high values	0.095	3.8 ns	23 nm	724 nm	overlap with endoplasmic reticulum probe (ER-Tracker) (HeLa cells [4]): good overlap; dark toxicity level [6]: ~50%
–	CC1(C)Cc2cc3[nH]c(cc4nc(cc5[nH]c(cc1n2)cc5C(=O)NCCN)CC4(C)C)cc3C(=O)NCCN [Compound 8]	3000 nM	Intermediate uptake levels	23 nm	742 nm	much lower values	0.13	4.0 ns	25 nm	750 nm	incubation period needed to exert PDT toxicity (time-course) [2]: longest incubation times; LD50 (least active compounds) [2]: > 1 µM; overlap with endoplasmic reticulum probe (ER-Tracker) (HeLa cells [4]): hardly any overlap; τT (lifetime of the lowest triplet excited state) [1, 9]: 77 ^k μs
–	CC1(C)Cc2cc3[nH]c(cc4nc(cc5[nH]c(cc1n2)cc5C(=O)N(CCN)CCN)CC4(C)C)cc3C(=O)N(CCN)CCN [Compound 9]	800 nM	low uptake	19 nm	729 nm	much lower values	0.12	3.5 ns	24 nm	735 nm	Φisc (triplet-excited-state quantum yield, measured directly) [1]: 0.57; τT (lifetime of the lowest triplet excited state) ([1]; freeze–pump–thaw degassed ethanol): 54 ^l μs; kic (rate constant for internal conversion of the lowest singlet excited state to the ground state) [1]: 11.4 (ns)^−1
–	CC1(C)Cc2cc3[nH]c(cc4nc(cc5[nH]c(cc1n2)cc5C(=O)N1CC[N+](C)(C)CC1)CC4(C)C)cc3C(=O)N1CC[N+](C)(C)CC1.[Cl-].[Cl-] [Compound 10]	–	low uptake	21 nm	731 nm	much lower values	0.12	3.8 ns	28 nm	740 nm	τT (lifetime of the lowest triplet excited state) [1, 9]: 100 ^k μs
105 μs	COCCN(CCOC)C(=O)c1cc2cc3nc(cc4[nH]c(cc5nc(cc1[nH]2)CC5(C)C)cc4C(=O)N(CCOC)CCOC)CC3(C)C [Compound 12]	–	highest uptake	20 nm	727 nm	high values	0.10	3.3 ns	27 nm	733 nm	–
–	CC[C@H]1c2cc3[nH]c4c(c3C)C(=O)[C@H](C(=O)OC)c4c3nc(cc4[nH]c(cc(n2)[C@@H]1C)c(C(C)=O)c4C)[C@@H](C)[C@@H]3CCC(=O)OC/C=C(\C)CCC[C@H](C)CCC[C@H](C)CCCC(C)C [bacteriopheophytin a]	–	–	–	–	–	–	–	–	–	yield of the lowest triplet excited state [7]: 0.54
–	C1=Cc2nc1c(-c1ccccc1)c1nc(c(-c3ccccc3)c3ccc([nH]3)c(-c3ccccc3)c3ccc([nH]3)c2-c2ccccc2)C=C1 [free base tetraphenylporphyrin, tetraphenylporphyrin]	–	–	–	–	–	–	–	–	–	Φf of fluorescence standard ([7]; in toluene ref 33): 0.090

SMILES	τT (lifetime of the lowest triplet excited state) [1, 8]	LD50 [2]	uptake level (in words) (HeLa cells [3])	Qy(0,0) absorption fwhm [1]	Qy(0,0) absorption λ [1]	phototoxicity per unit uptake (in words) [2]	Θ f (fluorescence quantum yield) [1]	τS (lifetime of the lowest singlet excited state) [1]	Qy(0,0) fluorescence fwhm [1]	Qy(0,0) fluorescence λ [1]	also measured
CC1(C)Cc2cc3[nH]c(cc4nc(cc5[nH]c(cc1n2)cc5C(=O)O)CC4(C)C)cc3C(=O)O [Compound 7]	70 μs	4000 nM	lowest uptake	26 nm	734 nm	–	0.077	3.7 ns	19 nm	742 nm	LD50 (least active compounds) [2]: > 1 µM
CC1(C)Cc2cc3[nH]c(cc4nc(cc5[nH]c(cc1n2)cc5C(=O)/C=C/c1cc(O)cc(O)c1)CC4(C)C)cc3C(=O)/C=C/c1cc(O)cc(O)c1 [Compound 11]	78 μs	200 nM	low uptake	35 nm	781 nm	–	0.021	3.4 ns	40 nm	800 nm	–
